In ChEMBL document CHEMBL1142632, “A new bioactive sesterterpene and antiplasmodial alkaloids from the marine sponge hyrtios cf. erecta” (J Nat Prod, 2000):
Values after ≈ are worked out from the molar mass of the structure shown. Active and inactive are the calls of the source. No cut-off for these calls is given here.

Assays:
[1] = target: Tyrosine-protein kinase Lck (Homo sapiens) (UniProt P06239); experiment: Inhibition of p56 LCK activity at 0.5 mM; parameters: scale not given: the % may be the effect or the level left
Sequence of Tyrosine-protein kinase Lck (Homo sapiens) (P06239 2-509 limits assumed): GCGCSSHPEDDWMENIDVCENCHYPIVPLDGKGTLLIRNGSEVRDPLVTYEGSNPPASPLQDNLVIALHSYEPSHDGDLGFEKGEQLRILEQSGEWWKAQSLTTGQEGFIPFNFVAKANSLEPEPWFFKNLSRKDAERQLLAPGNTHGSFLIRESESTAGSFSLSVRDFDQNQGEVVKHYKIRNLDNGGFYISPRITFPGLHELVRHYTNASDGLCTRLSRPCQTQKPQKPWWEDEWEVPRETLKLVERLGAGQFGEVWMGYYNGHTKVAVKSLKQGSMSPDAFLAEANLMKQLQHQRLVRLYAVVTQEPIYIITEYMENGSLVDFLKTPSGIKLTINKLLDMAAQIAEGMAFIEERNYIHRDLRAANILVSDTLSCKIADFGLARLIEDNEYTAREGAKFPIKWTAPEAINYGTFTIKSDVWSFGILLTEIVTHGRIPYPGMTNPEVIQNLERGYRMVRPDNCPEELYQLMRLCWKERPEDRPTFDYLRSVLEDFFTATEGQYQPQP
Procedure, shortened: (§1)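 Nonradioactive ELISA-based tyrosine kinase assay. Samples in DMSO/H2O (1:1) were incubated with 1 U p56lck, 1 µM tyrosine kinase substrate II, 1 mM ATP and 10 mM MgCl2 at 30 °C for 60 to 80 min. Buffers: 20% dilution buffer (HEPES, pH 7.0) and 20% assay buffer (Tris, pH 7.5, with Na3VO4). Absorbance read at 415 nm as residual activity.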

[2] = target: Human immunodeficiency virus type 1 reverse transcriptase (Human immunodeficiency virus 1) (UniProt Q72547); experiment: Inhibition of HIV1 reverse transcriptase assessed as enzyme residual activity at 0.12 mM
Procedure, shortened: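 Nonradioactive ELISA-based reverse transcriptase assay. Reaction mixture held 1 ng recombinant HIV-1-RT. Samples were dissolved in 10% DMSO/lysis buffer. Read-out was residual enzyme activity.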

[3] = Cytotoxicity against rat L6 cells; assay type: cell-based; details: read-out: MIC
[4] = tested on: Plasmodium falciparum; experiment: Antiplasmodial activity against chloroquine-sensitive Plasmodium falciparum NF54; assay type: functional, organism-based
Procedure, shortened: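 In vitro assay against P. falciparum strain NF54, of unknown origin and susceptible to standard antimalarials. Chloroquine and artemisinin were run as positive controls.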

[5] = tested on: Trypanosoma brucei rhodesiense; experiment: Antitrypanosomal activity against Trypanosoma brucei subsp. rhodesiense; assay type: functional, organism-based
[6] = target: Tyrosine-protein kinase Lck (Homo sapiens) (UniProt P06239); experiment: Inhibition of p56 LCK activity at 0.7 mM; parameters: scale not given: the % may be the effect or the level left; procedure, shortened: as §1
[7] = tested on: Priestia megaterium; experiment: Antibacterial activity against Bacillus megaterium at 50 ug by agar diffusion assay; assay type: functional; details: read-out: IZ
Procedure, shortened: (§2)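 Agar diffusion: crude extracts and pure compounds applied at 50 µg per disk; growth inhibition read as zone diameter (mm).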

[8] = tested on: Hepatovirus A; experiment: Antiviral activity against HAV 7 in FRhK4 cells assessed as effect on cytopathogenic effect at 0.038 ug/mL after 21 days by immunofluorescence analysis; assay type: functional, organism-based
Procedure, shortened: (§3)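 FRhK-4 cells in 96-well plates were used. For line 5, cells were inoculated with 2 × 10^7 TCID50/ml HAVcytHB1.1. For line 4, cells were persistently infected with HAV/7. Morphology (cytopathogenicity) was checked microscopically over 21 days, and HAV antigen was detected by immunofluorescence after 21 days.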

[9] = tested on: Plasmodium falciparum; experiment: Antiplasmodial activity against chloroquine, pyrimethamine-resistant Plasmodium falciparum K1; assay type: functional, organism-based
Procedure, shortened: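 In vitro assay against P. falciparum strain K1, a Thailand isolate resistant to chloroquine and pyrimethamine. Chloroquine and artemisinin were run as positive controls.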

[10] = tested on: Hepatovirus A; experiment: Antiviral activity against HAV cytHB1.1 in FRhK4 cells assessed as effect on cytopathogenic effect at 0.038 ug/mL after 21 days by immunofluorescence analysis; assay type: functional, organism-based; procedure, shortened: as §3
[11] = tested on: Escherichia coli; experiment: Antibacterial activity against Escherichia coli at 50 ug by agar diffusion assay; assay type: functional; details: read-out: IZ; procedure, shortened: as §2
[12] = Cytotoxicity against mouse peritoneal macrophages; assay type: cell-based, Macrophage; details: read-out: MIC
[13] = target: Tyrosine-protein kinase Lck (Homo sapiens) (UniProt P06239); experiment: Inhibition of p56 LCK activity at 0.6 mM; parameters: scale not given: the % may be the effect or the level left; procedure, shortened: as §1
[14] = target: Tyrosine-protein kinase Lck (Homo sapiens) (UniProt P06239); experiment: Inhibition of p56 LCK activity at 0.3 mM; parameters: scale not given: the % may be the effect or the level left; procedure, shortened: as §1
[15] = tested on: Microbotryum violaceum; experiment: Antifungal activity against Ustilago violacea at 50 ug by agar diffusion assay; assay type: functional; details: read-out: IZ; procedure, shortened: as §2

Row | SMILES | MCC [3] | IC50 [4] | zone of inhibition at 50 µg/disc [7] | IC50 [9] | zone of inhibition at 50 µg/disc [11] | also measured
1 | CC1=C(CC/C(C)=C/CC/C(C)=C/CCC2=CCOC2=O)C(C)(C)CCC1=O | – | – | – | – | – | Activity [1]: 45%
2 | O=C1c2ccccc2-[n+]2ccc3c([nH]c4ccccc43)c21.[Cl-] [FASCAPLYSIN CHLORIDE] | 2.5 µg/mL | 0.034 µg/mL | 10 mm | 0.05 µg/mL | 6 mm | Activity [2]: 10%; IC50 [5]: 630 nM; Activity [6]: 10%; Activity [8]: Active; Activity [10]: Active
3 | CC(=O)CC1(O)c2ccccc2-[n+]2ccc3c([nH]c4ccccc43)c21.[Cl-] (configuration not stated) [HOMOFASCAPLYSIN A] | 1.1 µg/mL | 0.024 µg/mL | 11 mm | 0.014 µg/mL | 9 mm | MCC [12]: 30 µg/mL; Activity [13]: 8%; Activity [14]: 44%
4 | C[C@@H]1CC[C@H]2[C@@H](C)C(=O)O[C@@H]3O[C@@]4(C)CC[C@@H]1[C@]32OO4 [ARTEMISININ] | – | 0.002 µg/mL (≈ 7.08 nM) | – | 0.001 µg/mL (≈ 3.54 nM) | – | –
5 | CC1=C(CC/C(C)=C/CC/C(C)=C/CCC2=CCOC2=O)C(C)(C)CCC1 | – | – | – | – | – | zone of inhibition at 50 µg/disc [15]: 2 mm
